Assay results reported in ChEMBL document CHEMBL4513216, “Probing the Open Global Health Chemical Diversity Library for Multistage-Active Starting Points for Next-Generation Antimalarials” (ACS Infect Dis, 2020).

assay: Toxicity liver stage against HepG2, at 10uM; assay type: cell-based; parameters: test concentration 10 uM, cell line HepG2-A16-CD81EGFP; conditions: human, HepG2-A16-CD81EGFP cells; read-out: INHIBITION
Outline: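 Uninfected HepG2-A16-CD81EGFP cells, 3 × 10^3 per well, 1536-well, plated on prespotted compound at 10 μM final, parasite-free screening media added to match infected plates; puromycin 10 μM positive, DMSO 0.5% negative; run in parallel with 48 h PbLuc assay at 37 °C, 5% CO2; viability by CellTiter-Glo luminescence, normalized to controls.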

SMILES | cytotoxicity at 10 µM
Cc1cc(CNC(=O)C2CCC(=O)N(Cc3ccccc3F)C2)on1 (centres undefined) | -5.26%
O=C1CO[C@H]2CN(Cc3c[nH]c4ccccc34)C[C@H]2N1 | 1.61%
CN(C)[C@@H]1CO[C@H](CNC(=O)c2cccs2)[C@H]1O | -1.37%
CCN1CCN(C(=O)c2cn(Cc3ccccc3)c3ncccc23)CC1 | -1.6%
CC(C)Cn1nc2ccc(S(=O)(=O)N3CCC(C)CC3)cn2c1=O | 1.67%
O=C(c1cc(C2CC2)on1)N1CCC(Oc2ncccc2Br)CC1 | 3.96%
CN(C)c1cnnc(N2CCN(C(=O)Cc3ccccc3)CC2)c1 | 5.5%
O=C(C1CCCO1)N1CCc2nnc(Cn3cccc3)n2CC1 (centres undefined) | 13.9%
COCCN1CCC2(CC1)CC(OCC1CC1)c1ccc(C)cc12 (centres undefined) | 15.5%
O=C(NCc1ccccc1)N1Cc2nc(COCC3CC3)oc2C1 | 8.67%
c1ccc(CN2CCC3(COCc4cnc(NCC5CC5)nc43)C2)cc1 (centres undefined) | 12.5%
CCN1CC2(CC1=O)CN(Cc1ccoc1)CCN(C(=O)C(C)C)C2 (centres undefined) | 9.14%
CCOc1cc(=O)n2c(c1C(=O)OCc1cccc(C)c1)CCCC2 | -15.1%
Nc1nc(N2CCCCCC2)ncc1C(=O)NCc1ccc(F)c(Cl)c1 | -0.585%
Cc1nc(N2CCCC2)nc2c1CCN(C(=O)C1CCCC1)CC2 | -0.265%
Cc1nn(C)c2c(N3CCN(C(=O)C4CC4)CC3)ncnc12 | 9.02%
Cc1nn(C)c(C)c1CN(C)C(=O)c1cc(NC(=O)C2CC2)n(C)n1 | 3.38%
CCOc1cc(C(=O)N2CCN(C)CC2)cc2occc12 | 7%
CCc1c(O)nc2nc(N3CCCC3)nn2c1C | 10%
CS(=O)(=O)c1snnc1C1CCN(Cc2cccc(O)c2)CC1 | -8.91%
Cc1ccc(C(=O)N2CC[C@H](Oc3cccnc3C)[C@@H](O)CC2)s1 | -5.58%
CCCC1c2cccn2CCN1C(=O)c1cc(CC)no1 (centres undefined) | -14.9%

SMILES | cytotoxicity at 10 µM
O=S1(=O)NCC2(CCN(Cc3ccncc3)CC2)Oc2ncccc21 | 5.97%
N#CCCn1cnc2c(Br)cc(Br)cc2c1=O | -5.35%
O=C(CSCCN1CCOCC1)N1CCCCCC1 | 10.4%
Cc1cc(C)c(CNC(=O)NCCCNc2ccccn2)c(=O)[nH]1 | -43%
CS(=O)(=O)c1cccc2c1CCCN2C(=O)Cc1cccc(F)c1 | 8.14%
Cn1ccc(C(=O)Nc2nnc(-c3ccccn3)[nH]2)cc1=O | 6.69%
O=C(NCCCN1CCOCC1)c1ccnc(OCc2ccccc2)c1 | -21.4%
COc1ccc(NC(=O)c2ccco2)c(N2CCN(C(C)=O)CC2)n1 | -10.2%
CC(O)C1CCN(Cc2nccn2CC(F)(F)F)CC1 (centres undefined) | 4.29%
CCC(CC)C(CNC(=O)Nc1ccc(OC)cc1)N1CCOCC1 (centres undefined) | -2.86%
O=C(Nc1cc(-c2ccccc2)on1)N1CCN(CCO)CC1 | 3.3%
CCN(CCc1nccs1)C(=O)c1sccc1C | -0.682%
Cc1nn(C)c(C)c1C(=O)N1CCN(c2ccncc2Cl)CC1 | -2.25%
Cc1cnc(CN(C)C2CCN(Cc3nc4c(F)cccc4[nH]3)C2)o1 (centres undefined) | 2.53%
O=C(c1ccc(O)nc1)N1CCN(C(=O)c2ccc(F)cc2F)CC1 | -1.35%
Cc1ccnc(NC(=O)C2CCN(CCCn3ccnc3C)CC2)c1 | -58.2%
O=S(=O)(Nc1ccon1)c1cc(Cl)cc2c1OCC2 | 5.81%
Cc1ncsc1C(=O)N1CC(C)Sc2ccccc21 (centres undefined) | -0.663%
CCNC(=O)NC(=O)CNC1(c2noc(C)n2)CCCCC1 | -1.3%
O=C(c1cocn1)N1C[C@@H]2COC[C@]2(COc2cccnc2)C1 | -107%
Cn1cccc1C(=O)N1C[C@@H]2C[C@@H](c3nnc(C4CC4)o3)O[C@@H]2C1 | -112%
COCCNC(=O)[C@@H]1CN(c2ncccn2)C[C@H]2OCC[C@H]21 | -68.4%

SMILES | cytotoxicity at 10 µM
CCCS(=O)(=O)NC1CCc2c(ccc(=O)n2CC2CC2)C1 (centres undefined) | -67.3%
O=C1CC2(CCN(Cc3ccoc3)C2)CN1c1cncnc1 (centres undefined) | -69.4%
Cc1ccc(S(=O)(=O)N2CCC3(CC(C(=O)NCC4CC4)=NO3)C2)cc1 (centres undefined) | 4.35%
Cc1nc(CCN(C)C(=O)CCNC(=O)c2ccccc2F)no1 | 6.35%
COc1cccc(N2CCC(N3CCOC(C(F)(F)F)C3)CC2)c1 (centres undefined) | -1.71%
Cc1cc(NCCS(C)(=O)=O)n2nc(C)cc2n1 | -14%
NCC1Cc2cc(-c3nccc(N4CCC(O)CC4)n3)cc(Cl)c2O1 (centres undefined) | -4.33%
Cc1nc(O)cc(C2CCN(C(=O)CN(C)c3ccccc3)CC2)n1 | 8.92%
Cc1cc(C(=O)N[C@H]2CN(CCO)C[C@@H]2C2CC2)sc1C | 1.18%
O=C(N[C@@H]1CCN(C(=O)c2cc[nH]c2)C[C@H]1O)c1ccccn1 | 5.89%
Cc1cc(C)c2nc(CNCCNS(C)(=O)=O)cc(O)c2c1 | 0.145%
CCc1cnc(NCC2OCCc3ccccc32)nc1 (centres undefined) | -3.6%
CCCN1CCN(C(=O)c2cc3ccccc3cn2)[C@H]2CS(=O)(=O)C[C@H]21 | 1.1%
CC(C)c1noc(-c2ccc(NCCCC3CCOC3)nc2)n1 (centres undefined) | -7.37%
O=c1n(CCn2cccc2)nc(C2CCNCC2)n1Cc1ccccc1 | -2.06%
Cc1[nH]c2ccc(C#N)cc2c1CCNc1ncnc2c1CCNCC2 | -11.2%
CN(Cc1cc2n(n1)CCNC2)Cc1n[nH]c2c1CCCCC2 | -6.32%
Cc1cccc(SC2CCN(C(=O)CCCn3cnnn3)CC2)c1 | 0.647%
COC(=O)CCCn1ccnc1-c1ccc(OC)c(F)c1F | -2.8%
CCCc1cc(NCCn2cccn2)n2nccc2n1 | 0.988%
Cc1cc(C(=O)N(C)Cc2cnn(C)c2)c(NC(=O)C(C)(C)C)s1 | 0.254%
Cc1nc[nH]c1CN1CCC(C2CCN(CCc3ccccc3)C2)CC1 (centres undefined) | -3.52%

SMILES | cytotoxicity at 10 µM
c1ncn(Cc2nnc(C3CCN(CC4CC4)CC3)n2C2CC2)n1 | 5.2%
CSc1cccc(CNC(=O)C2CC(=O)N(C3CC3)C2)c1 (centres undefined) | -12.3%
CN(Cc1cnc(N)nc1)C(=O)C1CCN(C(=O)C2CCCC2)CC1 | -1.42%
COc1ccc(C2(C(=O)NCc3c(C)ncc4c3CCNC4)CC2)cc1 | -50.7%
O=C(NCCCSC1CCCCC1)C1NCCc2[nH]cnc21 (centres undefined) | -0.283%
Cc1c(-c2n[nH]c3c2CN(CC2CCOC2)CC3)cccc1C(F)(F)F (centres undefined) | -43.2%
Cc1nc(-c2cccc(N3CCC(N[C@@H]4CCOC4)CC3)c2)cs1 | -8.16%
CN1CCN2CCN(C(=O)c3cc4ncc(CCO)cn4n3)CC2C1 (centres undefined) | 6.99%
CN(C)C(=O)c1ccc(C(C(=O)O)N(C)Cc2ccccc2Cl)cc1 (centres undefined) | -54.6%
Cc1nn(C)c2nc(NCCOCCO)sc12 | -5%
CCOc1ccccc1C(=O)Nn1c(C)cc(C)cc1=O | -10.9%
CC(=O)NCCc1cc(N2CCN(C(C)=O)CC2)nc(C2CC2)n1 | 2.24%
c1ccc(-c2nc(CN3CCCC3Cn3cccn3)no2)cc1 (centres undefined) | -6.69%
Cc1nccc(-c2cccc(NCC(=O)N3CCNC(=O)C3)c2)n1 | -0.797%
COc1ccc(CN(C)C(=O)NCc2c(C)cc(C)nc2OC)cc1 | -7.11%
CCOc1cc(C)nc(N2CCN(C(=O)c3cn[nH]c3CC)CC2)n1 | -2%
CCN1CCN(C(C)CNC(=O)Nc2cnn(CC)c2)CC1 (centres undefined) | -12.9%
Cc1ccoc1C(=O)NC1CCN(Cc2ccccc2F)CC1 | -14.1%
CCCc1n[nH]c(C2CN(CCS(=O)(=O)CC)CCO2)n1 (centres undefined) | -5.83%
CC(NC(=O)NCCCN(C)S(C)(=O)=O)c1ccc(C#N)cc1 (centres undefined) | -5.77%
CC(C)(C)c1nnc(CN2CCCC(c3cc(C(N)=O)[nH]n3)C2)o1 (centres undefined) | -7.89%
CCOC1CCCN(C(=O)c2sccc2-n2cnnn2)C1 (centres undefined) | 4.39%

SMILES | cytotoxicity at 10 µM
Cc1noc(C)c1CNC(=O)N1CCN(Cc2cscn2)CC1 | -6.31%
COc1ccc(C)cc1CC(=O)N1CCN(CC(C)O)CC1 (centres undefined) | -8.65%
COc1ccc(C(C)NCc2c[nH]nc2C)cc1Br (centres undefined) | -5.57%
O=C(c1ccoc1)N1CCC2(CCC(=O)N2Cc2ccncc2)CC1 | -1%
OCCN1CCOC2(CCCN(c3cccc(F)c3)C2)C1 (centres undefined) | 2.01%
O=C(NCc1cn2c(n1)CN(Cc1ccncc1)CC2)C1CCC1 | 6.76%
Fc1cnc(N2CC[C@@H](N3CCOCC3)[C@@H]2Cc2cccnc2)nc1 | 11.7%
Cc1cccc(CN2CCc3c(CNC(=O)CC#N)nn(C)c3C2)n1 | 4.89%
N#Cc1ccc(N2CCC3(CCC(=O)N3Cc3ccncc3)CC2)nc1 | -109%
COc1cc(N2CC[C@@H](O)[C@@H]2Cc2ccncc2)ncn1 | -84.5%
O=C(NCc1ccco1)[C@H]1C[C@@H]2CCN(c3cccc(F)c3)C[C@H]2O1 | 8.68%
Cc1nc(CN2CC[C@H]3[C@H]2CCN3c2ncccn2)cs1 | -0.603%
Cc1ccc(C(=O)N2C[C@H]3CCC[C@@]3(COCc3ccncc3)C2)cn1 | 6.64%
Cc1cccc(CN2Cc3nccn3CC(CN3CCOCC3)C2)c1 (centres undefined) | -75.2%
O=C1CC(NCc2cnc(N3CCCC3)nc2)CN1c1ccccc1 (centres undefined) | -4.56%
COCC(=O)N1CCCC2(CCN(Cc3cccc(C)n3)C2=O)C1 (centres undefined) | -0.559%
CN(C)CC1CN(Cc2ccc3c(c2)OCO3)Cc2nccn2C1 (centres undefined) | -0.362%
COCCN1CCc2c(CNC(=O)c3nccn3C)cncc2C1 | -107%
CCCN1C[C@@H]2CC[C@H]1CN(C(=O)c1ccc(N(C)CCO)cc1)C2 | -6.47%
COc1ccccc1C(=O)NC(c1ccccn1)C1CCC(CN)CC1 (centres undefined) | -12.8%
COC(=O)N1C[C@@H]2CC[C@H]1CN(Cc1ccncc1)C2 | -10%
